{"data": "Results of several laboratories", "BRAF": "Serine/threonine-protein kinase B-raf (BRAF, Homo sapiens, UniProt P15056)", "BRAF V600E": "Serine/threonine-protein kinase B-raf (BRAF, Homo sapiens, UniProt P15056, V600E)", "note": "Compare with care: the assays were run in different laboratories."}
{"Structure (SMILES)": "NS(=O)(=O)c1cc(NC(=O)C2(c3ccccc3Cl)CC2)ccc1Oc1cccc(Cl)c1", "target": "BRAF", "assay": "cell-free assay, competition with immobilised ligand", "conditions": "1 µM", "remaining binding [%]": 71}
{"Structure (SMILES)": "O=C(NCCCN1CCOCC1)c1ccc(Nc2ncc(Cl)c(-c3ccc(Cl)s3)n2)cc1", "target": "BRAF V600E", "assay": "binding, competition with immobilised ligand", "conditions": "1 µM", "remaining binding [%]": 92}
{"Structure (SMILES)": "CC1CCCN1c1nccc(-c2cnn3ncccc23)n1 (stereo not shown)", "target": "BRAF V600E", "assay": "binding", "conditions": "1 µM", "remaining binding [%]": 100}
{"Structure (SMILES)": "CN1CCN(c2ccc(Nc3nccc(-c4ccccc4)n3)cc2C(F)(F)F)CC1", "target": "BRAF V600E", "assay": "binding", "conditions": "10 µM", "remaining binding [%]": 31}
{"Structure (SMILES)": "N[C@H]1CCN(c2nccc(-c3cnn4ncccc34)n2)C1", "target": "BRAF", "assay": "binding", "conditions": "1 µM", "remaining binding [%]": 84}
{"Structure (SMILES)": "COc1ncc2cc3ccccc3nc2c1C#N", "target": "BRAF", "assay": "cell-free assay, competition with immobilised ligand", "conditions": "5 µM", "remaining binding [%]": 100}
{"Structure (SMILES)": "NS(=O)(=O)c1cc(NC(=O)Cc2ccccc2)ccc1Oc1cccc(Cl)c1", "target": "BRAF", "assay": "cell-free assay, competition with immobilised ligand", "conditions": "1 µM", "remaining binding [%]": 96}
{"Structure (SMILES)": "C[C@@H](c1ccc(-n2cnc3c(N)ncnc32)cc1)N1CCc2nn(C)c(Cc3ccccc3)c2C1=O", "target": "BRAF", "assay": "binding, competition with immobilised ligand", "conditions": "0.1 µM", "remaining binding [%]": 100}
{"Structure (SMILES)": "O=C(NCC1CCOCC1)c1n[nH]cc1NC(=O)c1c(F)cccc1F", "target": "BRAF", "assay": "binding, competition with immobilised ligand", "conditions": "1 µM", "remaining binding [%]": 93}
{"Structure (SMILES)": "C[C@H]1CCN(c2nccc(-c3cnn4ncccc34)n2)C1", "target": "BRAF V600E", "assay": "binding", "conditions": "1 µM", "remaining binding [%]": 93}
{"Structure (SMILES)": "O=C(c1ccc(Nc2ncc(Cl)c(-c3ccc(Cl)s3)n2)cc1)N1CCC(N2CCCC2)CC1", "target": "BRAF V600E", "assay": "binding, competition with immobilised ligand", "conditions": "1 µM", "remaining binding [%]": 37}
{"Structure (SMILES)": "CC(C)(C)c1ccc(-c2nc(CBr)nn2-c2cccc(O)c2)cc1", "target": "BRAF", "assay": "cell-free assay, competition with immobilised ligand", "conditions": "10 µM", "remaining binding [%]": 77}
{"Structure (SMILES)": "C[C@@H]1CN(c2ccc3ncc(-c4ccc5[nH]nc(C6CC6)c5c4)n3n2)C[C@H](C)O1", "target": "BRAF", "assay": "binding, competition with immobilised ligand", "conditions": "0.5 µM", "remaining binding [%]": 100}
{"Structure (SMILES)": "C[C@@H]1CN(c2cc(-c3n[nH]c4ccc(OC5(C)CC5)cc34)ncn2)C[C@H](C)O1", "target": "BRAF V600E", "assay": "cell-free assay, competition with immobilised ligand", "conditions": "0.1 µM", "remaining binding [%]": 89}
{"Structure (SMILES)": "c1cnn2ncc(-c3ccnc(N4CCC45COC5)n3)c2c1", "target": "BRAF", "assay": "binding", "conditions": "1 µM", "remaining binding [%]": 56}
{"Structure (SMILES)": "COc1cnc(Nc2cccc(S(N)(=O)=O)c2)nc1N1CCN(c2ccccc2)C(=O)C1", "target": "BRAF V600E", "assay": "binding, competition with immobilised ligand", "conditions": "1 µM", "remaining binding [%]": 84}
{"Structure (SMILES)": "Cc1cnn2ncc(-c3ccnc(N(C)C)n3)c2c1", "target": "BRAF", "assay": "binding", "conditions": "1 µM", "remaining binding [%]": 82}
{"Structure (SMILES)": "Cc1nccc(COC(=O)N2C[C@@H]3[C@@H](CNC(=O)c4ccc5[nH]nnc5c4)[C@@H]3C2)n1", "target": "BRAF V600E", "assay": "cell-free assay, competition with immobilised ligand", "conditions": "1 µM", "remaining binding [%]": 100}
{"Structure (SMILES)": "c1cncc(-c2cccc(Nc3nccc(NC4CCCCC4)n3)c2)c1", "target": "BRAF", "assay": "binding, competition with immobilised ligand", "conditions": "10 µM", "remaining binding [%]": 69}
{"Structure (SMILES)": "CN(CCCC(F)(F)F)c1nccc(-c2cnn3ncccc23)n1", "target": "BRAF V600E", "assay": "binding", "conditions": "1 µM", "remaining binding [%]": 100}
{"Structure (SMILES)": "Cc1cnc(Nc2ccc(C(=O)N3CCC(N4CCCC4)CC3)cc2)nc1-c1cc2ccccc2s1", "target": "BRAF", "assay": "binding, competition with immobilised ligand", "conditions": "1 µM", "remaining binding [%]": 46}
{"Structure (SMILES)": "Cc1nc(Cc2cccc(C(F)(F)F)c2)sc1-c1ccc(C(N)=O)nc1", "target": "BRAF", "assay": "cell-free assay, competition with immobilised ligand", "conditions": "1 µM", "remaining binding [%]": 73}
{"Structure (SMILES)": "CNC(=O)[C@@H]1CC[C@@H](n2c(-c3ccc4cnccc4c3)nc3ccc(C(=O)NCc4cccc(C(N)=O)c4)cc32)C1", "target": "BRAF V600E", "assay": "binding, competition with immobilised ligand", "conditions": "1 µM", "remaining binding [%]": 100}
{"Structure (SMILES)": "COc1ccnn2ncc(-c3ccnc(N(C)C)n3)c12", "target": "BRAF", "assay": "binding", "conditions": "1 µM", "remaining binding [%]": 48}
{"Structure (SMILES)": "O=C(c1ccc(Nc2ncc(Cl)c(-c3cc4ccccc4s3)n2)cc1)N1CCC(N2CCCC2)CC1", "target": "BRAF", "assay": "binding, competition with immobilised ligand", "conditions": "1 µM", "remaining binding [%]": 64}
{"Structure (SMILES)": "CNCc1ccccc1-c1csc([C@H](C)Nc2nc(C)nc3cc(OC)c(OC)cc23)c1", "target": "BRAF", "assay": "cell-free assay, competition with immobilised ligand", "conditions": "1 µM", "remaining binding [%]": 97}
{"Structure (SMILES)": "O=C(c1ccc(Nc2nccc(-c3cc4ccccc4s3)n2)cc1)N1CCC(N2CCCC2)CC1", "target": "BRAF V600E", "assay": "binding, competition with immobilised ligand", "conditions": "1 µM", "remaining binding [%]": 21}
{"Structure (SMILES)": "FC(F)(F)Oc1cccc(-c2cnc3ccc(-c4ccncc4)nn23)c1", "target": "BRAF", "assay": "cell-free assay, competition with immobilised ligand", "conditions": "5 µM", "remaining binding [%]": 32}
{"Structure (SMILES)": "Nc1ncc2c(n1)-c1c([nH]c3ccc(C#CC4CC4)cc13)CCCC2", "target": "BRAF", "assay": "binding, competition with immobilised ligand", "conditions": "1 µM", "remaining binding [%]": 100}
{"Structure (SMILES)": "O=C(Nc1c[nH]nc1C(=O)NC1CCNCC1)c1cc(F)cc(F)c1", "target": "BRAF V600E", "assay": "binding, competition with immobilised ligand", "conditions": "1 µM", "remaining binding [%]": 100}
{"Structure (SMILES)": "CCN1CCN(Cc2ccc(C(=O)Nc3ccc(C)c(Oc4ccc5c(c4)CC(=O)N5)c3)cc2C(F)(F)F)CC1", "target": "BRAF V600E", "assay": "binding, competition with immobilised ligand", "conditions": "1 µM", "remaining binding [%]": 28}
{"Structure (SMILES)": "COc1cc(-c2cn(C3CCc4ccccc4N(CC(F)(F)F)C3=O)nn2)ccc1-n1ccc(C)n1 (stereo not shown)", "target": "BRAF", "assay": "cell-free assay, competition with immobilised ligand", "conditions": "1 µM", "remaining binding [%]": 100}
{"Structure (SMILES)": "CN(C)c1nccc(-c2cnn3ncccc23)n1", "target": "BRAF", "assay": "binding", "conditions": "1 µM", "remaining binding [%]": 74}
{"Structure (SMILES)": "C=CC(=O)N1CCC(C(=O)NCC(=O)N2CCN(c3nc(-c4cnc(N)nc4C(F)F)nc(N4CCOCC4)n3)CC2)CC1", "target": "BRAF", "assay": "binding, competition with immobilised ligand", "conditions": "1 µM", "remaining binding [%]": 92}
{"Structure (SMILES)": "O=C(NCCCN1CCOCC1)c1ccc(Nc2nccc(-c3cc4ccccc4s3)n2)cc1", "target": "BRAF", "assay": "binding, competition with immobilised ligand", "conditions": "1 µM", "remaining binding [%]": 77}
{"Structure (SMILES)": "COc1ccc2cc(OCC3(C(=O)O)CN(C(=O)c4ccc(F)cc4)C3)ccc2c1", "target": "BRAF V600E", "assay": "cell-free assay, competition with immobilised ligand", "conditions": "1 µM", "remaining binding [%]": 100}
{"Structure (SMILES)": "N#Cc1ccccc1CSc1nnc2c(n1)[nH]c1ccccc12", "target": "BRAF V600E", "assay": "binding, competition with immobilised ligand", "conditions": "10 µM", "remaining binding [%]": 100}
